These results are taken from ChEMBL document CHEMBL3244398, “Oxidative and cardiovascular studies on natural and synthetic catecholamines” (J Med Chem, 1978).

The subject of data set [1] is Rattus norvegicus. In words: Acute pressor activity in iv dosed Sprague-Dawley rat assessed as duration of arterial systolic blood pressure by 30 mmHg maintenance. It is filed as functional, Artery. In short, it runs like this: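 Iv jugular-cannula dosing was used in male normotensive Sprague-Dawley rats (380 ± 20 g), with arterial pressure recorded by carotid cannula and transducer. Six doses over a tenfold range were each given to four animals. Duration is the seconds for which blood pressure was […].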

Data set [2] can be described thus: physchem.

On to `C[C@H](N)Cc1ccc(O)c(O)c1`, for which the Time in data set [1] was 34 s.

Turning to `C[C@@H](N)Cc1ccc(O)c(O)c1`, the Time in data set [1] stood at 20 s.

Turning to `CC(N)Cc1ccc(O)c(O)c1` (racemic), the pKa (as a rule, the negative logarithm of the acid dissociation constant) in data set [2] amounted to 10. In data set [1], the Time came to 22 s.

The compound `CNCC(C)c1ccc(O)c(O)c1` (racemic) showed a pKa in data set [2] of 10.5. Moreover, the Time in data set [1] stood at 28 s.

As to `CC(CN)c1ccc(O)c(O)c1.Cl` (racemic), in data set [2], the pKa amounted to 10. Also, the Time in data set [1] was determined as 29 s.

On to `CNCC(OC)c1ccc(O)c(O)c1.Cl` (racemic), for which the pKa in data set [2] turned out to be 9.5. In addition, the Time in data set [1] turned out to be 21 s.

In the case of `NCC(O)c1ccc(O)c(O)c1` (racemic), the pKa in data set [2] came out at 9. The Time in data set [1] turned out to be 32 s.

`CNCCc1ccc(O)c(O)c1` [DEOXIEPINEPHRINE]: in data set [2], the pKa came out at 10.5. Besides, the Time in data set [1] turned out to be 18 s.

In turn, `CNC` [DIMETHYLAMINE] came in with a pKa in data set [2] of 10.8.

Take `NCCc1ccc(O)c(O)c1` [DOPAMINE]: the pKa in data set [2] came to 10. Moreover, the Time in data set [1] is 32 s.

For `CNC[C@H](O)c1ccc(O)c(O)c1` [EPINEPHRINE], the pKa in data set [2] was 9.5. Also, in data set [1], the Time is given as 12 s.

With `CN` [METHYLAMINE], the pKa in data set [2] worked out at 10.6.

As to `NC[C@H](O)c1ccc(O)c(O)c1` [NOREPINEPHRINE], the Time in data set [1] was determined as 32 s.
